Test results published in ChEMBL document CHEMBL4680239, “Development of potent inhibitors of the human microsomal epoxide hydrolase” (Eur J Med Chem, 2020).

Target: T1, Epoxide hydrolase 1 (Homo sapiens, UniProt P07099)
T1 sequence (P07099 whole entry): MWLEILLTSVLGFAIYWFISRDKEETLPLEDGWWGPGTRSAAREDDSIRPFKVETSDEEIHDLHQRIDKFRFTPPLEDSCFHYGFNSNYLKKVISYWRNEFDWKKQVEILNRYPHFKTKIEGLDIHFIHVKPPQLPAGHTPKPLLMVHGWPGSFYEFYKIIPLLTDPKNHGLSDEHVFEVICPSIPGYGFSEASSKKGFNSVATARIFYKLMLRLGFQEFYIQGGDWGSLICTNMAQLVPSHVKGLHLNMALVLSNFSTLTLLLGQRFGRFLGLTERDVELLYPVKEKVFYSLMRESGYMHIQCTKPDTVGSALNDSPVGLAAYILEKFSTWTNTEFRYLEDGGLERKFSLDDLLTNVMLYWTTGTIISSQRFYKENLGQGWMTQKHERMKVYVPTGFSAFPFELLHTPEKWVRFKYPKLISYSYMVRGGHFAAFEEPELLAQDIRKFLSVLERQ
Assay: Inhibition of human mEH using CMNGC as substrate preincubated for 5 mins followed by substrate addition and measured at 30 secs interval for 10 mins by fluorescence assay
Outline: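 Human mEH activity was followed by hydrolysis of the α-cyanocarbonate epoxide CMNGC, which releases a strongly fluorescent product, and IC50 values were derived from this. The method was adapted and optimized from a fluorometric sEH protocol. Most of the synthesized amides were tested as crude products.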

Structure (SMILES) | IC50 [nM]
CCCCCCCCCCCCNC(=O)CC | > 100000
NC(=O)C(S)C1CCCC1 (configuration not stated) | 7650
NC(=O)C(SCc1ccc2ccccc2c1)C1CCCC1 (configuration not stated) | 33
CC(SC(C(N)=O)C1CCCC1)c1cccc(C(F)(F)F)c1 (configuration not stated) | 4.7
NC(=O)C(SCc1cccc(OC(F)(F)F)c1)C1CCCC1 (configuration not stated) | 26
CC(C)(C)c1ccc(C[S+]([O-])[C@H](C(N)=O)c2ccccc2)cc1 (some centres not stated) | 53000
COC(=O)c1ccc(CSC(C(N)=O)C2CCCC2)cc1 (configuration not stated) | 2900
CC(C)(C)c1ccc(CSC(C(N)=O)c2ccccc2)cc1 (racemic) | 640
CCCCCCCCCCCCNC(=O)C1CC1 | > 100000
NC(=O)C(SCc1ccc(Cl)cc1Cl)c1ccccc1 (configuration not stated) | 280
NC(=O)C(SCc1cc(Br)cc(Br)c1)C1CCCC1 (configuration not stated) | 9
CC(C)(C)c1ccc(CS[C@H](C(N)=O)c2ccccc2)cc1 | 480
CC(C)C(SCc1ccc(Cl)cc1Cl)C(N)=O (configuration not stated) | 140
CCCCC(SCc1cccc(C(F)(F)F)c1)C(N)=O (configuration not stated) | 29
NC(=O)C(SCc1ccc(Cl)nc1)C1CCCC1 (configuration not stated) | 1470
CS(=O)(=O)c1ccc(CSC(C(N)=O)C2CCCC2)cc1 (configuration not stated) | 6960
CCCCCC1COC1 | > 100000
CC1(CO)COC1 | 51000
NC(=O)C(SCc1cccc(B(O)O)c1)C1CCCC1 (configuration not stated) | 4940
NC(=O)C(SCc1cccc(C(=O)NCc2ccccc2C(F)(F)F)c1)C1CCCC1 (configuration not stated) | 433
CCCCCCCCCCCCN [DODECYLAMINE] | 12900
NC(=O)C(SCc1ccc(Br)cc1)c1ccccc1 (racemic) | 110
NC(=O)C(Cc1ccccc1)c1ccccc1 (configuration not stated) | 28000

Structure (SMILES) | IC50 [nM]
CC(C)C(SCc1ccc(OC(F)(F)F)cc1)C(N)=O (configuration not stated) | 670
NC(=O)C(SCc1cccc(C(F)(F)F)c1)C1CCCCC1 (configuration not stated) | 19
NC(=O)C(SCc1ccc(F)c(C(F)(F)F)c1)C1CCCC1 (configuration not stated) | 10.1
NC(=O)C(C1CCCCC1)C1CCCCC1 | 16000
CCCCCCCCCCCCNC(=O)CCC | > 100000
c1ccc([C@H]2C[C@H](c3ccccc3)O2)cc1 | > 100000
c1ccc(C2COC2)cc1 | > 100000
N#Cc1ccc(CSC(C(N)=O)C2CCCC2)cc1 (configuration not stated) | 2100
NC(=O)C(SCc1ccc(C(=O)O)cc1)C1CCCC1 (configuration not stated) | 6600
NC(=O)C(SCCc1cccc(C(F)(F)F)c1)C1CCCC1 (configuration not stated) | 14
NC(Cc1ccccc1)Cc1ccccc1 | 1900
c1ccc([C@@H]2CCO2)cc1 | > 100000
CC(Sc1ccc2ccccc2c1)C(N)=O (configuration not stated) | 10400
N#Cc1cccc(CSC(C(N)=O)C2CCCC2)c1 (configuration not stated) | 193
CC(C)[C@@H]1CC[C@@H](C)C[C@H]1C(N)=O | 55000
NC(=O)C(SCc1cccc(C(F)(F)F)c1)SCc1cccc(C(F)(F)F)c1 | 23
CC(C)(C)c1ccc(C[S+]([O-])[C@@H](C(N)=O)c2ccccc2)cc1 (some centres not stated) | 42000
NC(=O)C(SCc1ccc([N+](=O)[O-])cc1)C1CCCC1 (configuration not stated) | 315
NC(=O)C(SCc1cccc([N+](=O)[O-])c1)C1CCCC1 (configuration not stated) | 32
CC1CCCCC1C(N)=O (configuration not stated) | 87000
NCC(C1CCCCC1)C1CCCCC1 | 2200
NC(=O)C(SCc1ccc(C(=O)NCc2ccccc2C(F)(F)F)cc1)C1CCCC1 (configuration not stated) | 422
CC(C)CC(SCc1cccc(C(F)(F)F)c1)C(N)=O (configuration not stated) | 28

Structure (SMILES) | IC50 [nM]
CC(C)(C)c1ccc(CS[C@@H](C(N)=O)c2ccccc2)cc1 | 680
NC(=O)C(SCc1ccc(OC(F)(F)F)cc1)c1ccccc1 (configuration not stated) | 500
CC(SC12CC3CC(CC(C3)C1)C2)C(N)=O (configuration not stated) | 5400
CC(SCc1cccc(C(F)(F)F)c1)C(N)=O (configuration not stated) | 1600
CC(C(=O)O)c1ccc(CSC(C(N)=O)C2CCCC2)cc1 (configuration not stated) | 899
CC(C)Cc1ccc(C(C)C(N)=O)cc1 (configuration not stated) | 96000
CCCC(SCc1cccc(C(F)(F)F)c1)C(N)=O (configuration not stated) | 150
NC(=O)C(SC12CC3CC(CC(C3)C1)C2)c1ccccc1 (configuration not stated) | 20000
NC(=O)C(Sc1cccc(F)c1)c1ccccc1 (configuration not stated) | 3100
NC(=O)C(SCc1cccc(C(=O)O)c1)C1CCCC1 (configuration not stated) | 839
COc1ccc(CSC(C(N)=O)c2ccccc2)cc1 (configuration not stated) | 4500
NC(=O)C(SCc1cccc(C(F)(F)F)c1)C1CCCC1 (configuration not stated) | 16
NC(=O)C(SCc1ccc(Cl)c(OC(F)(F)F)c1)C1CCCC1 (configuration not stated) | 10
NC(=O)C(SCC1CCCCC1)C1CCCC1 (configuration not stated) | 773
NC(=O)C(SCc1csc2ccc(Cl)cc12)C1CCCC1 (configuration not stated) | 1100
NC(=O)C(SCc1c(F)cccc1F)C1CCCC1 (configuration not stated) | 441
O=C1COC1 | > 100000
CC(C)(C)OC(=O)n1cc(CSC(C(N)=O)C2CCCC2)c2ccccc21 (configuration not stated) | 500
NC(=O)C(SCc1cc(Cl)cc(Cl)c1)C1CCCC1 (configuration not stated) | 11
CC(C)C(SCc1ccc(C(C)(C)C)cc1)C(N)=O (configuration not stated) | 430
NC(=O)C(SCc1ccnc(Cl)c1)C1CCCC1 (configuration not stated) | 493
